pKd: −log10 of the molar value. Active and inactive are the calls of the source. No cut-off for these calls is given here.
What was measured:
[1] = molecular target: Casein kinase I isoform delta (Homo sapiens) (UniProt P48730); assay: Inhibition of ligand binding to human full-length CK1delta (M1 to K409 residues) expressed in bacterial expression system at 10 uM measured after 1 hr by Kinomescan method relative to control
Method in brief: (§1)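 Binding ran 1 h at room temperature. Kinase not bound to compound was captured by an immobilized affinity ligand and measured by qPCR, in duplicate.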

[2] = molecular target: T1, High affinity nerve growth factor receptor (Homo sapiens, UniProt P04629); assay: Inhibition of ligand binding to human partial length TRKA (G475 to G790 residues) expressed in HEK293 cells at 10 uM measured after 1 hr by Kinomescan method relative to control; type: cell-based; method in brief: as §1
Target sequence in this assay (P04629 33-796 limits assumed): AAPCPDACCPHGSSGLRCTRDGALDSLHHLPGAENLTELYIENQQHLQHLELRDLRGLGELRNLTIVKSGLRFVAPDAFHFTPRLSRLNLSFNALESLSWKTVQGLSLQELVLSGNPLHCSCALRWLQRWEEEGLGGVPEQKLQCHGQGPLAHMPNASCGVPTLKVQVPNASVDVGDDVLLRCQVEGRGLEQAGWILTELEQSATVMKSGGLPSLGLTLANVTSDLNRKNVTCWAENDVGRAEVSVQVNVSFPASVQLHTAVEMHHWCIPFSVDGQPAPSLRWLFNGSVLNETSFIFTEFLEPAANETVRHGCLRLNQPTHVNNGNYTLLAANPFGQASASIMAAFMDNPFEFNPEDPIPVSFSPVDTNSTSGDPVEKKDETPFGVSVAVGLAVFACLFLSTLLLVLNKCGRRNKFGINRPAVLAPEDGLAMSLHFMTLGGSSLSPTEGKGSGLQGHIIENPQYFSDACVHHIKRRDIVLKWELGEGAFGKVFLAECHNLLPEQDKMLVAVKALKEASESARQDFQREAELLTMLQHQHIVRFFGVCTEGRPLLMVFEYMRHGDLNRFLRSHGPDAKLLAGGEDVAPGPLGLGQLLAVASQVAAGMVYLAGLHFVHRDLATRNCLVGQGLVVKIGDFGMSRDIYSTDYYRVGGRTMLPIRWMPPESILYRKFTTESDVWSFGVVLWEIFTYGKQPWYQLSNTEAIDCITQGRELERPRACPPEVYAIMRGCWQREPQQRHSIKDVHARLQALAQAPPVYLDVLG

[3] = molecular target: T2, Mitogen-activated protein kinase 8 (Homo sapiens, UniProt P45983); assay: Inhibition of ligand binding to human full-length JNK1 (M1 to Q384 residues) expressed in HEK293 cells at 10 uM measured after 1 hr by Kinomescan method relative to control; type: cell-based; method in brief: as §1
[4] = molecular target: T3, Mitogen-activated protein kinase 9 (Homo sapiens, UniProt P45984); assay: Inhibition of ligand binding to human full-length JNK2 (M1 to Q382 residues) expressed in HEK293 cells at 10 uM measured after 1 hr by Kinomescan method relative to control; type: cell-based; method in brief: as §1
Target sequence in this assay (P45984 whole entry, looked up, the tested form may be a part): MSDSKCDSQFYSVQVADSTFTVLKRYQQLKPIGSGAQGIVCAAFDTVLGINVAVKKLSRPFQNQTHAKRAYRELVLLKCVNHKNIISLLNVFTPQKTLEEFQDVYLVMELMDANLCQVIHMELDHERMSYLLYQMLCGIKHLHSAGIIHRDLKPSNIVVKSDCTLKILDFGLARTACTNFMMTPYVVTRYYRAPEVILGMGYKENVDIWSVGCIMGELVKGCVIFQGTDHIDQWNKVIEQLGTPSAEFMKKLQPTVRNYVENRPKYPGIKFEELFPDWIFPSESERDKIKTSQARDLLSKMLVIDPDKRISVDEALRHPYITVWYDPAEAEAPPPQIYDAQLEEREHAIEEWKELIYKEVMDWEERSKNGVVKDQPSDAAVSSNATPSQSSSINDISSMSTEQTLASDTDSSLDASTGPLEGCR

[5] = molecular target: T4, Mitogen-activated protein kinase 10 (Homo sapiens, UniProt P53779); assay: Inhibition of ligand binding to human partial length JNK3 (V28 to Q422 residues) expressed in HEK293 cells at 10 uM measured after 1 hr by Kinomescan method relative to control; type: cell-based; method in brief: as §1
[6] = molecular target: T1, High affinity nerve growth factor receptor; assay: Binding affinity to human partial length TRKA (G475 to G790 residues) expressed in HEK293 cells measured after 1 hr by Kinomescan method; type: cell-based
Target sequence in this assay (P04629 whole entry, the tested form may be a part): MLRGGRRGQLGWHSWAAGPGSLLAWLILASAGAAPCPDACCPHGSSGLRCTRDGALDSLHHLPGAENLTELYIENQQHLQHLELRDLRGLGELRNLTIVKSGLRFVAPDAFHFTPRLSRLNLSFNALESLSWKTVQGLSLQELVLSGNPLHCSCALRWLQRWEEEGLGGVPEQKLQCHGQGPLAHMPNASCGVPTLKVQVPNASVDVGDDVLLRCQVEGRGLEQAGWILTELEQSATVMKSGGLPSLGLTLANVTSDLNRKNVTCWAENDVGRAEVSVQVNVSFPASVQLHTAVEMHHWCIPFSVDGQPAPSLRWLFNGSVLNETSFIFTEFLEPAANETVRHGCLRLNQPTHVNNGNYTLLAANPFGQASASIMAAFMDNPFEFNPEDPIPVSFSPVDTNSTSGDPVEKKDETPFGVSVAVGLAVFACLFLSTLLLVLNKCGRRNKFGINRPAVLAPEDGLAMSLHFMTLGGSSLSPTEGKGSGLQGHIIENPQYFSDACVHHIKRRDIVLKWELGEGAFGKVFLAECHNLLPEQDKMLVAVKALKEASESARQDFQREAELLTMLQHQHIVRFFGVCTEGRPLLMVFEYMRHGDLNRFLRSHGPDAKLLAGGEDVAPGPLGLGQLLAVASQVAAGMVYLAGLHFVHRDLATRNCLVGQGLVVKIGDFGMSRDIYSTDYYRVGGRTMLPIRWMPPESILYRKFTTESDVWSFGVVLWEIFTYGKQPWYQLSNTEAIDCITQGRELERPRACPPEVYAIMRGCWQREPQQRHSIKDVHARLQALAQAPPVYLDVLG

[7] = molecular target: T5, c-Jun N-terminal kinase, JNK (Homo sapiens, UniProt P45983+P53779+P45984); assay: Inhibition of JNK in human THP1-Blue cells assessed as reduction in LPS-induced NFkappaB/AP1 activation preincubated for 30 mins followed by LPS-stimulation and measured after 24 hrs by quanti-blue staining based alkaline phosphatase reporter gene assay; type: cell-based
[8] = molecular target: T5, c-Jun N-terminal kinase, JNK; assay: Inhibition of JNK in human MONO-MAC-6 cells assessed as reduction in LPS-induced IL6 production preincubated for 30 mins followed by LPS-stimulation and measured after 24 hrs by ELISA; type: cell-based
Method in brief: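 MonoMac-6 cells, 2 × 10^5/well in medium with 3% endotoxin-free FBS, were pretreated 30 min with compound or DMSO, then stimulated with 250 ng/ml LPS for 24 h. IL-6 in the supernatant was measured by human IL-6 ELISA. IC50 came from percent inhibition vs log concentration (at least five points); triplicate samples, representative of three experiments.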

[9] = Lipophilicity, log P of the compound; type: physicochemical; conditions: octanol/water
[10] = molecular target: T2, Mitogen-activated protein kinase 8; assay: Binding affinity to human full-length JNK1 (M1 to Q384 residues) expressed in HEK293 cells measured after 1 hr by Kinomescan method; type: cell-based
Method in brief: (§2)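 Competition binding on a phage-display/cell-expressed kinase platform; each compound incubated with kinase 1 h at room temperature. Unbound kinase was captured on an immobilized affinity ligand and quantified by qPCR. N.A. means no inhibition below 40 µM.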

[11] = molecular target: T3, Mitogen-activated protein kinase 9; assay: Binding affinity to human full-length JNK2 (M1 to Q382 residues) expressed in HEK293 cells at <40 uM after 1 hr by Kinomescan method; type: cell-based
Method in brief: (§3)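 Competition binding on a phage-display/cell-expressed kinase platform; each compound incubated with kinase 1 h at room temperature. Unbound kinase was captured on an immobilized affinity ligand and quantified by qPCR. […] N.A. means no inhibition below 40 µM.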
Target sequence in this assay (P45984 whole entry, looked up, the tested form may be a part): as the sequence (P45984 whole entry, looked up, the tested form may be a part) above

[12] = molecular target: T4, Mitogen-activated protein kinase 10; assay: Binding affinity to human partial length JNK3 (V28 to Q422 residues) expressed in HEK293 cells at <40 uM after 1 hr by Kinomescan method; type: cell-based; method in brief: as §3
[13] = molecular target: BDNF/NT-3 growth factors receptor (Homo sapiens, UniProt Q16620); assay: Binding affinity to human partial length TRKB (Q547 to G838 residues) expressed in HEK293 cells measured after 1 hr by Kinomescan method; type: cell-based
[14] = molecular target: T3, Mitogen-activated protein kinase 9; assay: Binding affinity to human full-length JNK2 (M1 to Q382 residues) expressed in HEK293 cells measured after 1 hr by Kinomescan method; type: cell-based; method in brief: as §2
Target sequence in this assay (P45984 whole entry, the tested form may be a part): as the sequence (P45984 whole entry, looked up, the tested form may be a part) above

[15] = molecular target: T4, Mitogen-activated protein kinase 10; assay: Binding affinity to human partial length JNK3 (V28 to Q422 residues) expressed in HEK293 cells measured after 1 hr by Kinomescan method; type: cell-based; method in brief: as §2
[16] = Cytotoxicity against human THP1-Blue cells assessed as effect on cell viability up to 50 uM after 24 hrs by CellTiter-Glo luminescent cell viability assay; type: cell-based
Method in brief: (§4)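 Viability of MonoMac-6 and THP-1Blue cells was tested with compound up to 50 µM for 24 h at 37 °C, 5% CO2. After 30 min equilibration to room temperature, CellTiter-Glo reagent was added and luminescence read. IC50 was derived from percent inhibition vs log concentration, at least five points.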

[17] = tested on: MONO-MAC-6; assay: Cytotoxicity against human MONO-MAC-6 cells assessed as effect on cell viability up to 50 uM after 24 hrs by CellTiter-Glo luminescent cell viability assay; type: cell-based; conditions: mono-mac-6, 24 h; method in brief: as §4
[18] = tested on: Transcription factor AP-1 (Homo sapiens); assay: Inhibition of LPS-induced c-Jun phosphorylation at ser73 residues in human MONO-MAC-6 cells at 6.25 to 50 uM preincubated for 30 mins followed by LPS-stimulation and measured after 30 mins by Western blot analysis

T4 sequence (P53779 whole entry, the tested form may be a part): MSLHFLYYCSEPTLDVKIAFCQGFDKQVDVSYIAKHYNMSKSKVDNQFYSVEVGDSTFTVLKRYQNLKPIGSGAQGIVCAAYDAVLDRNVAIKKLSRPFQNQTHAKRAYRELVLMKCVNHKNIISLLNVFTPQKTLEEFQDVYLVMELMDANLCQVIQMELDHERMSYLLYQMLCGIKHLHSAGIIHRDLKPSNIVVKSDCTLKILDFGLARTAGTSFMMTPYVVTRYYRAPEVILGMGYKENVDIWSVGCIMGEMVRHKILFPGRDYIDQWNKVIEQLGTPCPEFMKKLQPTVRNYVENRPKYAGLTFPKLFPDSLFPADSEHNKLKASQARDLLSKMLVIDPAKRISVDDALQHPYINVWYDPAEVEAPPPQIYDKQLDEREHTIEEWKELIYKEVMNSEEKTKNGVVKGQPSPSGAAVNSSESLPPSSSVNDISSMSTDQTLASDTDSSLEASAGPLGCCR
T2 sequence (P45983 whole entry, the tested form may be a part): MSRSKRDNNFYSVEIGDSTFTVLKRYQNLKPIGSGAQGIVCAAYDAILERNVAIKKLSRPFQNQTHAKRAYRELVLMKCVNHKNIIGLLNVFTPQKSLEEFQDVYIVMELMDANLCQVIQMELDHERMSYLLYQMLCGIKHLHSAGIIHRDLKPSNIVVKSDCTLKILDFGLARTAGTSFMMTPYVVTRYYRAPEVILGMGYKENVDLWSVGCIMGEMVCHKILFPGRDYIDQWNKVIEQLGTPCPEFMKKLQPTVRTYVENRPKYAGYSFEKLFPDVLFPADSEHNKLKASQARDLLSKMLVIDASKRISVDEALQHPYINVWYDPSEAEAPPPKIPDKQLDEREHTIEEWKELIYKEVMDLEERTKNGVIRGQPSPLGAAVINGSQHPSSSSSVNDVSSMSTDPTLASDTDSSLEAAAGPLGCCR
Chain of BDNF/NT-3 growth factors receptor (Q16620 whole entry, the tested form may be a part): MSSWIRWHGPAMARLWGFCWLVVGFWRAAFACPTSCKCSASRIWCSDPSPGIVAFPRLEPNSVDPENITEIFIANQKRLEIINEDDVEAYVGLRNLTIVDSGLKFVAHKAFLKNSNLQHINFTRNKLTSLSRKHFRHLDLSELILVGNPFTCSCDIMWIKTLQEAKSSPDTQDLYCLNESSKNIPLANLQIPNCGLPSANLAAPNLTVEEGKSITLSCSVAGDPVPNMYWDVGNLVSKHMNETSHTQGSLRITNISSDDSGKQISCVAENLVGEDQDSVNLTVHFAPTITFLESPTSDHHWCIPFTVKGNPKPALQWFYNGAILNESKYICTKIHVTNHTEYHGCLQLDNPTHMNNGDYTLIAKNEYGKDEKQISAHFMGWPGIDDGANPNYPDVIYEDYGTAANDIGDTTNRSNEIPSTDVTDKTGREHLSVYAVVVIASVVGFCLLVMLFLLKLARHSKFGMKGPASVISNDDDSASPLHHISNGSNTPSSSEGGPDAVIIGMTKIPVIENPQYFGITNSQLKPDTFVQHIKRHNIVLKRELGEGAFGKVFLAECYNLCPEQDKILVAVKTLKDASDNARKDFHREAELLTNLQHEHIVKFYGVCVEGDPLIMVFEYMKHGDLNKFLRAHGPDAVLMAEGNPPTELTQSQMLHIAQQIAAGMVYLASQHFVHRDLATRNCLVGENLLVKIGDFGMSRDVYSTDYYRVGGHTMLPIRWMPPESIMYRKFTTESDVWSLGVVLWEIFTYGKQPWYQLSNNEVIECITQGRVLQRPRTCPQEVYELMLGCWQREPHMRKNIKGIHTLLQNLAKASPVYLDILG
Chain of Casein kinase I isoform delta (Homo sapiens) (P48730 whole entry, looked up, the tested form may be a part, canonical isoform): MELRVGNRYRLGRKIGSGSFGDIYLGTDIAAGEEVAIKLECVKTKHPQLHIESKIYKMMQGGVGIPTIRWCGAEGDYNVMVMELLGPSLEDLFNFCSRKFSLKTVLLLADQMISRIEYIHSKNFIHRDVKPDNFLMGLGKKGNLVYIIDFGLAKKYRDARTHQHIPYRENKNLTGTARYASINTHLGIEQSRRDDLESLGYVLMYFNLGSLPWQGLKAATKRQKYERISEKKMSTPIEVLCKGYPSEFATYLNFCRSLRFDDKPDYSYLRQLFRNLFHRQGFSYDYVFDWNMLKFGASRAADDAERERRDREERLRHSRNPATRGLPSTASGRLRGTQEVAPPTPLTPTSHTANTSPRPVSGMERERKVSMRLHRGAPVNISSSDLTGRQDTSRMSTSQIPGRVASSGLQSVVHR

Row | inhibition [1] [%] | inhibition [2] [%] | inhibition [3] [%] | inhibition [4] [%] | inhibition [5] [%] | inhibition [7] | inhibition [8] | logP [9] | pKd [14] | pKd [15] | IC50 [7] [nM] | IC50 [8] [nM] | inhibition [18] | SMILES | pKd [6] | pKd [10] | Activity [11] | Activity [12] | pKd [13] | Activity [16] | Activity [17]
1 | > 90 | > 90 | > 90 | > 90 | > 90 | Dose-dependent effect | Dose-dependent effect | 2.92 | – | – | – | – | – | O=c1c2ccccc2nc2n1-c1ccccc1/C2=N\O | 5.96 | – | – | – | – | – | –
2 | – | – | – | – | – | – | – | – | – | – | – | – | – | O=C1c2ccccc2-n2c1nc1ccccc1c2=O [TRYPTANTHRIN] | 5.04 | 4.64 | inactive | inactive | 5.14 | – | –
3 | – | – | – | – | – | Dose-dependent effect | Dose-dependent effect | – | 6.13 | 7.12 | 2500 | 3300 | Active | CCOC(=O)CO/N=C1\c2ccccc2-c2nc3ccccc3nc21 | – | 7.66 | – | – | – | Non-Toxic | Non-Toxic
